Broadly, the Kd is the free concentration of one partner at which half of the binding sites on the other are occupied at equilibrium, for simple one-to-one binding.

Molecules are shown by their SMILES. Some results are limits rather than exact numbers.

The subject of assay [1] is Fibroblast growth factor receptor 1 (Homo sapiens), P11362 [V561M]. Description: Inhibition of recombinant human FGFR1 V561M mutant (456 to 765 residues) assessed as residual activity at 10 uM using KKKSPGEYVNIEF as substrate at 40 mins in presence of [gamma-33ATP] by scintillation counting based radiometry assay relative to control.
The species entered for another assay is Homo sapiens. Description: Inhibition of recombinant human DDR1 V833L mutant (492 to end residues) assessed as residual activity at 10 uM using KKKSPGEYVNIEF as substrate at 40 mins in presence of [gamma-33ATP] by scintillation counting based radiometry assay relative to control.
Assay [2] deals with cAMP-dependent protein kinase catalytic subunit PRKX (Homo sapiens) (UniProt P51817). Description: Inhibition of recombinant human full length PrKX assessed as residual activity at 10 uM using RRRLSFAEPG as substrate incubated for 40 mins in presence of [gamma33P]ATP by scintillation counting based radiometry assay relative to control.
Assay [3] deals with Ephrin type-A receptor 5 (Homo sapiens) (UniProt P54756). Description: Inhibition of recombinant human EphA5 (655to 956 residues) assessed as residual activity at 10 uM using poly(Glu, Tyr) 4:1 as substrate at 40 mins in presence of [gamma-33ATP] by scintillation counting based radiometry assay relative to control.
Assay [4] relates to Tyrosine-protein kinase BTK (Homo sapiens), Q06187 [R28H]. Description: Inhibition of recombinant full length human BTK R28H mutant assessed as residual activity at 10 uM using LSNLYHQGKFLQTFCGSPLYRRR substrate incubated for 40 mins in presence of [gamma-33ATP] by scintillation counting based radiometry assay relative to control.
Assay [5] relates to Glycogen synthase kinase-3 beta (Homo sapiens), P49841 [UNDEFINED MUTATION]. Description: Inhibition of human GSK-3beta H350L mutant (2 to end residues) assessed as residual activity at 10 uM using phospho GS2 peptide as substrate after 40 mins by [gamma-33ATP] radiometric assay relative to control.
Glycogen synthase kinase-3 beta (Homo sapiens), P49841 [UNDEFINED MUTATION], sequence (P49841 whole entry, looked up, stated change not applied): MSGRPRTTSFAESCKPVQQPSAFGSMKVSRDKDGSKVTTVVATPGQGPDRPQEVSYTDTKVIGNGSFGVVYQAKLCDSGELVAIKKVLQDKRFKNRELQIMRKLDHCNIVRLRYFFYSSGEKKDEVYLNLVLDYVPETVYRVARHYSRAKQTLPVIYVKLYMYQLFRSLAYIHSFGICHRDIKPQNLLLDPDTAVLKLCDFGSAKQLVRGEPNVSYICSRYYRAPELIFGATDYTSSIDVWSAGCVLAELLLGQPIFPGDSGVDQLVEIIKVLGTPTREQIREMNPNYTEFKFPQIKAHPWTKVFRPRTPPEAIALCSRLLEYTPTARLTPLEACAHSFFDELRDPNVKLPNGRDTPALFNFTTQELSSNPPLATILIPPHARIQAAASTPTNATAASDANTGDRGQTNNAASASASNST
The target in assay [6] is MAP kinase-interacting serine/threonine-protein kinase 2 (Homo sapiens) (UniProt Q9HBH9). Description: Inhibition of recombinant human MNK2 assessed as residual activity at 10 uM using myelin basic protein as substrate incubated for 40 mins in presence of [gamma-33ATP by scintillation counting based radiometry assay relative to control.
MAP kinase-interacting serine/threonine-protein kinase 2 (Homo sapiens), sequence (Q9HBH9 whole entry, looked up, the tested form may be a part): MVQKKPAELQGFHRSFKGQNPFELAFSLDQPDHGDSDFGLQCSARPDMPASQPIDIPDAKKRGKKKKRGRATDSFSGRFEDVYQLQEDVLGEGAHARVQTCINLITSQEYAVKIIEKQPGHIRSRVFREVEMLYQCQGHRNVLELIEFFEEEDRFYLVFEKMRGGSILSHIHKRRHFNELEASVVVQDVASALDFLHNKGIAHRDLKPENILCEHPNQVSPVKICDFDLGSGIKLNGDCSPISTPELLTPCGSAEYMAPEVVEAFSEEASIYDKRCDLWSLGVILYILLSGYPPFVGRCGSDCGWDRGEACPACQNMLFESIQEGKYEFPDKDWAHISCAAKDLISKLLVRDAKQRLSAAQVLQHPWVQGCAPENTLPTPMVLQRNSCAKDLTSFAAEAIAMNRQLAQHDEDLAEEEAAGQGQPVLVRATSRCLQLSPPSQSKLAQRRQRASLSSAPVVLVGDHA
In assay [7] the target is Serine/threonine-protein kinase LATS1 (Homo sapiens, UniProt O95835). Description: Binding affinity to recombinant human LATS1 (Q678 to V1130 residues) expressed in bacterial expression system assessed as dissociation constant by Kinomescan method. A digest of the protocol: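 KINOMEscan competition binding assay. Kinase bound at each concentration of test compound was quantified by qPCR and plotted against log10 compound concentration to derive Kd.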
Serine/threonine-protein kinase LATS1, sequence (O95835 whole entry, the tested form may be a part): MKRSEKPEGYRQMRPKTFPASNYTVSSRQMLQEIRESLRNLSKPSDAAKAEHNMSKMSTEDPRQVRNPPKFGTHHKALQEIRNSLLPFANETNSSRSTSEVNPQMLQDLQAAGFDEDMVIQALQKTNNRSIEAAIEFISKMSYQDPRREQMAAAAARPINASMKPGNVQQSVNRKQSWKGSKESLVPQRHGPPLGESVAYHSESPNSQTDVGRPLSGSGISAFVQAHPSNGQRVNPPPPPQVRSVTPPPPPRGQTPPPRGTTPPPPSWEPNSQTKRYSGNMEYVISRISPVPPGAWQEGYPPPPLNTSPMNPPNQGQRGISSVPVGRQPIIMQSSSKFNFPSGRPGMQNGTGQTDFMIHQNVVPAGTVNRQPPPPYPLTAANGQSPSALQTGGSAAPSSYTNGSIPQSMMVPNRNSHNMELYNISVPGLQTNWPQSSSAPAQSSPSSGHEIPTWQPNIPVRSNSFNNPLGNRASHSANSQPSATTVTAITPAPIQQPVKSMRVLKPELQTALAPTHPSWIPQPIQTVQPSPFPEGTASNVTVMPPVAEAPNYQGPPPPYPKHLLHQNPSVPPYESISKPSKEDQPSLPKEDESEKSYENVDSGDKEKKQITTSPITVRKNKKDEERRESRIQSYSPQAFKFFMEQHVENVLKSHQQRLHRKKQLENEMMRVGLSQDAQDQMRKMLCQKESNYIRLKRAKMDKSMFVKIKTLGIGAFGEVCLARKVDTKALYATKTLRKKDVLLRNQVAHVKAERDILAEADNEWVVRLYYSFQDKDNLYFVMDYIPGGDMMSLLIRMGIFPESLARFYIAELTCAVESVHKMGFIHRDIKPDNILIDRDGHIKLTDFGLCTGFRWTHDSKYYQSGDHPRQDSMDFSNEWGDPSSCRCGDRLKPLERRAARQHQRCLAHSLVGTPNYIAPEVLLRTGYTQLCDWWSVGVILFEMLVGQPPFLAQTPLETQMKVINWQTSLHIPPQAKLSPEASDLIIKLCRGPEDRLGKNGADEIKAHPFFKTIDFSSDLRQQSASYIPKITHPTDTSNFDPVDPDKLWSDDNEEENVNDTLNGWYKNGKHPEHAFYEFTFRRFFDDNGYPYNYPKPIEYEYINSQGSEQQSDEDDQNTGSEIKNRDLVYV

Assay [8] deals with Mitogen-activated protein kinase 11 (Homo sapiens) (UniProt Q15759). Description: Inhibition of recombinant human full length SAPK2b assessed as residual activity at 10 uM using myelin basic protein as substrate incubated for 40 mins in presence of [gamma33P]ATP by scintillation counting based radiometry assay relative to control.
Mitogen-activated protein kinase 11 (Homo sapiens), sequence (Q15759 whole entry): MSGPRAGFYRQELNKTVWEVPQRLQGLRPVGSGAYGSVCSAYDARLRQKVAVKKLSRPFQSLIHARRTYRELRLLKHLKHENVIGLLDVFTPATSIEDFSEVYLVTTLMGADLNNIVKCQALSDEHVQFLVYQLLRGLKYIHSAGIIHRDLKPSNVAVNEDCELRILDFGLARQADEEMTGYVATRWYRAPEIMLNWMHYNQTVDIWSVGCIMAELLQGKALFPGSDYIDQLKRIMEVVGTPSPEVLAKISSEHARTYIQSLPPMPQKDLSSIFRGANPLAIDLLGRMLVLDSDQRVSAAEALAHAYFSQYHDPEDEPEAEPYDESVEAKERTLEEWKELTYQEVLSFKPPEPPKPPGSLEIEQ
Assay [9] concerns Platelet-derived growth factor receptor alpha (Homo sapiens), P16234 [V561D]. Description: Inhibition of human PDGFRalpha V561D mutant (550 to end residues) assessed as residual activity at 10 uM using poly(Glu, Tyr) 4:1 as substrate measured after 40 mins in presence of [gamma33P]ATP by scintillation counting based radiometry assay relative to control.
The target in assay [10] is Serine/threonine-protein kinase MRCK alpha (Homo sapiens) (UniProt Q5VT25). Description: Inhibition of recombinant human MRCKalpha (1 to 473 residues) assessed as residual activity at 10 uM using KKRNRTLTV as substrate incubated for 40 mins in presence of [gamma-33ATP by scintillation counting based radiometry assay relative to control.
The target of assay [11] is Testis-specific serine/threonine-protein kinase 2 (Homo sapiens) (UniProt Q96PF2). Description: Inhibition of recombinant full-length human TSSK2 assessed as residual activity at 10 uM using KKKVSRSGLYRSPSMPENLNRPR as substrate incubated for 40 mins in presence of [gamma33P]ATP by scintillation counting based radiometry assay relative to control.
Assay [12] has as its target MAP/microtubule affinity-regulating kinase 3 (Homo sapiens) (UniProt P27448). Description: Inhibition of recombinant full length human MARK3 assessed as residual activity at 10 uM using KKKVSRSGLYRSPSMPENLNRPR as substrate incubated for 40 mins in presence of [gamma-33ATP by scintillation counting based radiometry assay relative to control.
Assay [13] deals with TGF-beta receptor type-2 (Homo sapiens) (UniProt P37173). Description: Inhibition of recombinant human TGFBR2 (188 to end residues) assessed as residual activity at 10 uM using myelin basic protein as substrate incubated for 120 mins in presence of [gamma33P]ATP by scintillation counting based radiometry assay relative to control.
Assay [14] deals with Tau-tubulin kinase 2 (Homo sapiens) (UniProt Q6IQ55). Description: Inhibition of recombinant human TTBK2 (1 to 331 residues) assessed as residual activity at 10 uM using casein as substrate incubated for 40 mins in presence of [gamma33P]ATP by scintillation counting based radiometry assay relative to control.
Assay [15] deals with Casein kinase II subunit alpha' (Homo sapiens) (UniProt P19784). Description: Inhibition of recombinant full length human CK2alpha2 assessed as residual activity at 10 uM using RRRDDDSDDD as substrate incubated 40 mins in presence of [gamma-33ATP] by scintillation counting based radiometry assay relative to control.
Casein kinase II subunit alpha' (Homo sapiens), sequence (P19784 whole entry, looked up): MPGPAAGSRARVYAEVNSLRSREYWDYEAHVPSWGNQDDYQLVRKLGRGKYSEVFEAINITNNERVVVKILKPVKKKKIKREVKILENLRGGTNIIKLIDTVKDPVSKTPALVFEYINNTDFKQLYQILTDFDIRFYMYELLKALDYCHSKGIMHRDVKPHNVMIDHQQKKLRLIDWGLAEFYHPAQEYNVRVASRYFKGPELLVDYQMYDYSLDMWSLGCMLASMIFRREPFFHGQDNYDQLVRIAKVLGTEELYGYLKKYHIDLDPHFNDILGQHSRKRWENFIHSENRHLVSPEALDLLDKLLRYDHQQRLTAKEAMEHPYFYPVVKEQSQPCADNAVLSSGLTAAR
Assay [16] has as its system Serine/threonine-protein kinase B-raf (Homo sapiens), P15056 [V600E]. Description: Inhibition of recombinant full length human B-Raf V599E mutant (416 to end residues) assessed as residual activity at 10 uM using myelin basic protein as substrate incubated for 40 mins in presence of [gamma-33ATP] by scintillation counting based radiometry assay relative to control.
In assay [17] the target is Mitogen-activated protein kinase kinase kinase 2 (Homo sapiens) (UniProt Q9Y2U5). Description: Inhibition of recombinant full length human MEKK2 assessed as residual activity at 10 uM using myelin basic protein as substrate incubated for 40 mins in presence of [gamma-33ATP by scintillation counting based radiometry assay relative to control.
Mitogen-activated protein kinase kinase kinase 2 (Homo sapiens), sequence (Q9Y2U5 whole entry, the tested form may be a part): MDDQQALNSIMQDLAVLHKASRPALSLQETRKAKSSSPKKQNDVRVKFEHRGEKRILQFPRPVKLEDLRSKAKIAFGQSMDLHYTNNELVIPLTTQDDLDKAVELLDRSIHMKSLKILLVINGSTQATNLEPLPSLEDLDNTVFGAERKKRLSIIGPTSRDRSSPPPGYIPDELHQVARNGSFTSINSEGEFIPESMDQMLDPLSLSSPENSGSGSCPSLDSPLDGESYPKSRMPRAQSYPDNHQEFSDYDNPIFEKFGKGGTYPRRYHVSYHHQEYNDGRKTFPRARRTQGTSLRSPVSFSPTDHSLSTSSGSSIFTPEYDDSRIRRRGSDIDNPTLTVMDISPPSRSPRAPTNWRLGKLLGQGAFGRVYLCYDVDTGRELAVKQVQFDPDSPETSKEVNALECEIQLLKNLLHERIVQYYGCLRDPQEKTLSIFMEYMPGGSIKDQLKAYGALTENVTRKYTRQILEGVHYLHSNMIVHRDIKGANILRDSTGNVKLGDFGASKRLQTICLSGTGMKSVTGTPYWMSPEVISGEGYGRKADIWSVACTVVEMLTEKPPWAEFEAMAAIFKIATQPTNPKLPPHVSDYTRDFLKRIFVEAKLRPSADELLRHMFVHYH
The target in assay [18] is Fibroblast growth factor receptor 4 (Homo sapiens) (UniProt P22455). Description: Inhibition of recombinant human FGFR4 (442 to 755 residues) assessed as residual activity at 10 uM using poly(Glu, Tyr) 4:1 as substrate at 40 mins in presence of [gamma-33ATP] by scintillation counting based radiometry assay relative to control.
For assay [19], the target named is CDK3/Cyclin E (Homo sapiens) (UniProt P24864+Q00526). Description: Inhibition of recombinant full length human CDK3/CyclinE assessed as residual activity at 10 uM using Histone H1 as substrate incubated for 40 mins in presence of [gamma-33ATP] by scintillation counting based radiometry assay relative to control. The assay is classed as protein-complex assay.

Serine/threonine-protein kinase B-raf (Homo sapiens), P15056 [V600E], sequence (P15056 whole entry V600E): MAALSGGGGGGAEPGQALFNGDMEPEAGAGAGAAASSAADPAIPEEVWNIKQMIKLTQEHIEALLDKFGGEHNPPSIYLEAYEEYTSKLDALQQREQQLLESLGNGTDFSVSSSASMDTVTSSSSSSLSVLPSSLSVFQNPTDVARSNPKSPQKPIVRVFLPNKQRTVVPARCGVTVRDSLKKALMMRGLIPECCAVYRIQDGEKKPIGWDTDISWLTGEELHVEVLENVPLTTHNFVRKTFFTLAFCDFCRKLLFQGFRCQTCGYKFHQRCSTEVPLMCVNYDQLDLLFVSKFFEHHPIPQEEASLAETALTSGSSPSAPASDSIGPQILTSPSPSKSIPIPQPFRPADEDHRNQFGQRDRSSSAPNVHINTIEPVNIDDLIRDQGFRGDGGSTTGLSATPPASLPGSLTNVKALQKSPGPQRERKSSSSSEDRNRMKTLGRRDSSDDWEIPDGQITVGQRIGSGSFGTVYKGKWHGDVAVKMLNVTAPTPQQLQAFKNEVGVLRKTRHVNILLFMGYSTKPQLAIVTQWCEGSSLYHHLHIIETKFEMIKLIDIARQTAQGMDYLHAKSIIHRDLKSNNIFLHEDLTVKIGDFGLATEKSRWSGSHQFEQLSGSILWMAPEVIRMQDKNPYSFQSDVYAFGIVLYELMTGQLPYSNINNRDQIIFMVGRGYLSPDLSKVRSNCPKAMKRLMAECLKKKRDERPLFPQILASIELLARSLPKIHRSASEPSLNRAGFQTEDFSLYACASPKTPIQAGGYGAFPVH
Fibroblast growth factor receptor 1 (Homo sapiens), P11362 [V561M], sequence (P11362 whole entry V561M, the tested form may be a part): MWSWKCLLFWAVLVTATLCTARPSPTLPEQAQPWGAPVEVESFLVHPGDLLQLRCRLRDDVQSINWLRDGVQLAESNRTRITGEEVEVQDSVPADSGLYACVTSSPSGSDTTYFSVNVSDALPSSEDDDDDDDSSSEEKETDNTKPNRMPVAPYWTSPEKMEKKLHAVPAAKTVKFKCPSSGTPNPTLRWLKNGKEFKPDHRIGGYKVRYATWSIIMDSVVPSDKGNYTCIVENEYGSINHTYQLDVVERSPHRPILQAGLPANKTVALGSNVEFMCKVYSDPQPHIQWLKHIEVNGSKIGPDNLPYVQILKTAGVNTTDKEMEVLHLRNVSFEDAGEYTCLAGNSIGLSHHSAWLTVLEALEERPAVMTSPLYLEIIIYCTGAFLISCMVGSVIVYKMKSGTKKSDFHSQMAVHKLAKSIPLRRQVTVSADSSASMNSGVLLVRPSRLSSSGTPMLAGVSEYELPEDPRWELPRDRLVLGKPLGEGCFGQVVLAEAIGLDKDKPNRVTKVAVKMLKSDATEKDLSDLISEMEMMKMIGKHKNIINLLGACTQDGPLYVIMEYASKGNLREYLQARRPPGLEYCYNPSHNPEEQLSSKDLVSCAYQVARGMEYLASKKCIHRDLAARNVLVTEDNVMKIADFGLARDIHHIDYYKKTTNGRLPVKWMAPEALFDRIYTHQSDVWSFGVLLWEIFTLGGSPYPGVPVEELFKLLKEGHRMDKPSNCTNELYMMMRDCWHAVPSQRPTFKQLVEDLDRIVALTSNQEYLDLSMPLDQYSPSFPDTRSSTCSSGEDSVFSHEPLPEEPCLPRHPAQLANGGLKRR

Consider `C[C@@H](c1ccccc1)n1nnc2cnc3ccc(-c4cnc5[nH]ccc5c4)cc3c21`, for which the Activity in [1] turned out to be 22%; in the assay listed under Homo sapiens it was 3%; in assay [2], 97%; in assay [3], 102%; in [4], 116%; in assay [5], 81%. The Activity in assay [6] was 84%; in [8], 93%; in assay [9], 2%; in assay [10], 105%; in [11], 63%; in assay [12], 91%. Moreover, the Activity is 87% in assay [13]; 87% in assay [14]; 83% in assay [15]; 64% in assay [16]; 107% in [17]; 68% in assay [18]. The Activity in [19] is 71%. In addition, the Kd in [7] is more than 10 µM.

The values above are taken from ChEMBL document CHEMBL4334471, “Discovery of 1,8-disubstituted-[1,2,3]triazolo[4,5-c]quinoline derivatives as a new class of Hippo signaling pathway inhibitors” (Bioorg Med Chem Lett, 2019).
